Source: ChEMBL document CHEMBL4680091, “Discovery of Novel Spiro[3H-indole-3,2'-pyrrolidin]-2(1H)-one Compounds as Chemically Stable and Orally Active Inhibitors of the MDM2-p53 Interaction” (J Med Chem, 2016)
Each block holds one compound with its values, some of them ahead of it.

Tests used:
[1] = target: Tumour suppressor p53/oncoprotein Mdm2 (Homo sapiens, UniProt Q00987); experiment: Inhibition of GST-tagged MDM2 (amino acids 17 to 111 residues)/p53 (unknown origin) interaction incubated for 15 mins by; type: protein assay
Tumour suppressor p53/oncoprotein Mdm2, sequence (P04637 whole entry, the tested form may be a part): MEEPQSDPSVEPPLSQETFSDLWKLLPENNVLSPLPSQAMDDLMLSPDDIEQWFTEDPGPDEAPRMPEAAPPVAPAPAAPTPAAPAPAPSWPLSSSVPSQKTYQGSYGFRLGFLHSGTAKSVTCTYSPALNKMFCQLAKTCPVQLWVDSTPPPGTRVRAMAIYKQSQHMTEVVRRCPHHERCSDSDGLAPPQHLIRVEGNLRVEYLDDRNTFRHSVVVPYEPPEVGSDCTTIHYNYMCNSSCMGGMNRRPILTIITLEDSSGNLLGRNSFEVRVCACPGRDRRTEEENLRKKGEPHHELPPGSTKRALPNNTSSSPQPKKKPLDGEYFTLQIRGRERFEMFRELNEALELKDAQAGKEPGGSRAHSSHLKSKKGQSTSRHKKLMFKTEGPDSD
Tumour suppressor p53/oncoprotein Mdm2, sequence (Q00987 whole entry, the tested form may be a part): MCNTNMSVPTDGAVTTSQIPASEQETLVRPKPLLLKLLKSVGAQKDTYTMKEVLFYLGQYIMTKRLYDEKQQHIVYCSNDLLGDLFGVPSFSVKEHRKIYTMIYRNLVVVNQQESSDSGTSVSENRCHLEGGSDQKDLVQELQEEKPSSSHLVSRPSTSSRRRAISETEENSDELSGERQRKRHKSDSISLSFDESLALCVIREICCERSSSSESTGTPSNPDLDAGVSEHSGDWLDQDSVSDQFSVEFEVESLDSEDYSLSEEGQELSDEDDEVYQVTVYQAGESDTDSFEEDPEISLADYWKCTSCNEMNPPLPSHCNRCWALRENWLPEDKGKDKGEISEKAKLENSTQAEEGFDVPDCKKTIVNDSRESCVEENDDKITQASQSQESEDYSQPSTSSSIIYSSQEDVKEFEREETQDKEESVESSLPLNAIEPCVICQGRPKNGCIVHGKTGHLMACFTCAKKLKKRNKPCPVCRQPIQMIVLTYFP

SJSA-1 = experiment: Antiproliferative activity against human SJSA-1 cells expression wild type p53 incubated for 3 days by Alamar Blue dye based assay; type: functional, cell-based; settings: SJSA-1, 72 h
SK-OV-3 = experiment: Antiproliferative activity against human SK-OV-3 cells expression p53 mutant incubated for 3 days by Alamar Blue dye based assay; type: functional, cell-based; settings: SK-OV-3, 72 h
How it was run: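 p53-mutant SK-OV-3 cells were used in a growth/proliferation assay, with compounds tested up to 25 μM.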

SMILES: O=C1Nc2cc(Cl)ccc2[C@]12N[C@@H](Cc1c[nH]cn1)[C@@H]([N+](=O)[O-])[C@@H]2c1cccc(Cl)c1 (racemic)
IC50 [1]: 15200 nM

SMILES: O=C1Nc2cc(Cl)ccc2[C@]12N[C@@H](CO)[C@@H]([N+](=O)[O-])[C@@H]2c1cccc(Cl)c1 (racemic)
IC50 [1]: 30700 nM

SMILES: O=C1Nc2cc(Cl)ccc2[C@]12NC[C@@H]([N+](=O)[O-])[C@@H]2c1cccc(Cl)c1 (racemic)
IC50 [1]: 36500 nM

SMILES: NC(=O)c1cccc(C[C@@H]2N[C@@]3(C(=O)Nc4cc(Cl)ccc43)[C@@H](c3cccc(Cl)c3)[C@@H]2[N+](=O)[O-])c1 (racemic)
IC50 [1]: 18300 nM

SMILES: CC(C)CCN1[C@@H](C)[C@@H](N)[C@H](c2cccc(Cl)c2)[C@]12C(=O)Nc1cc(Cl)ccc12 (racemic)
IC50 [1]: 1080 nM

SMILES: O=C1Nc2cc(Cl)ccc2[C@]12N[C@@H](Cn1cncn1)[C@@H]([N+](=O)[O-])[C@@H]2c1cccc(Cl)c1 (racemic)
IC50 [1]: 5500 nM

SMILES: C[C@@H]1N[C@@]2(C(=O)Nc3cc(Cl)ccc32)[C@@H](c2cccc(Cl)c2)[C@@H]1N (racemic)
IC50 [1]: 74000 nM

SMILES: C[C@@H]1N[C@@]2(C(=O)Nc3cc(Cl)ccc32)[C@@H](c2cccc(Cl)c2)[C@@H]1[N+](=O)[O-] (racemic)
IC50 [1]: 40000 nM

SMILES: CCOc1cccc(CN2[C@H]3CCN(CC(=O)O)[C@H]3[C@H](c3cccc(Cl)c3F)[C@]23C(=O)Nc2cc(Cl)ccc23)c1
IC50 (SJSA-1): 287 nM
IC50 (SK-OV-3): > 25000 nM

SMILES: O=C1Nc2cc(Cl)ccc2[C@]12CNC[C@@H]2c1cccc(Cl)c1 (racemic)
IC50 [1]: 36000 nM

Further lines, results first:

IC50 [1]: 944 nM
SMILES: CC(C)CN1C[C@@H](N)[C@H](c2cccc(Cl)c2)[C@]12C(=O)Nc1cc(Cl)ccc12

IC50 [1]: 563 nM
SMILES: C[C@H]1[C@@H](N)[C@H](c2cccc(Cl)c2)[C@]2(C(=O)Nc3cc(Cl)ccc32)N1CC1CC1

IC50 [1]: 34 nM
SMILES: CCOc1cccc(CN2[C@@H](C)[C@@H](N)[C@H](c3cccc(Cl)c3F)[C@]23C(=O)Nc2cc(Cl)ccc23)c1

IC50 [1]: 819 nM
SMILES: CC(C)(C)CN1C[C@@H](N)[C@H](c2cccc(Cl)c2)[C@]12C(=O)Nc1cc(Cl)ccc12

IC50 [1]: 107 nM
SMILES: C[C@H]1[C@@H](NCc2ccc(C(=O)O)cc2)[C@H](c2cccc(Cl)c2F)[C@]2(C(=O)Nc3cc(Cl)ccc32)N1CC1CC1

IC50 [1]: 39 nM
SMILES: O=C(O)CN1CC[C@H]2[C@@H]1[C@H](c1cccc(Cl)c1F)[C@]1(C(=O)Nc3cc(Cl)ccc31)N2CC1CC1 (racemic)

IC50 (SJSA-1): 2880 nM
IC50 [1]: 62 nM
IC50 (SK-OV-3): > 25000 nM
SMILES: C[C@H]1[C@@H](NCC(=O)O)[C@H](c2cccc(Cl)c2F)[C@]2(C(=O)Nc3cc(Cl)ccc32)N1CC1CC1
